Autophagy HCS = autophagy modulators in MEF cells, primary screen, imaging, high-content, MEF GFP-LC3 | MEF GFP-LC3 puncta imaging; test concentration mostly 10 µM | calls only at 10 µM (by protocol) | hit rate 0.98% among 190,000 | AID 463193, 2010;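 active = percentage of spot-positive cells more than 3 SD above its plate mean, without a fluorescence outlier flag or 80% toxicity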;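 note: spot-positive cell cutoff set from DMSO-treated cells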
Dynein transport = inhibitors of GR-EGFP nuclear translocation, primary screen, dynein cargo transport inhibitor project, imaging, high-content, 3617.4 mouse cells; hit rate 0.47% among 220,000; z-score, hits read low; test concentration mostly 20 µM; stimulated with dexamethasone, 1 µM; active compounds read low;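 active = plate z-score of nuclear minus cytoplasmic receptor signal below a set negative limit, without overly bright fluorescence or cell loss, cut at about -3.5 in these data, passing the limit was not always enough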;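 note: z-score of nuclear minus cytoplasmic ring GR-EGFP intensity difference per well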
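Buffer or medium: tet-free, stripped-serum medium; Also added: dexamethasone, 1.0 µM final; Technique: high-content fluorescence imaging after fixation; Times: 48 h induction, 1 h compound, 30 min dex at 37 °C; Read-out: per-cell GR-EGFP intensity, nucleus versus surrounding cytoplasmic ring, well-averaged.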
MT stabilizer = microtubule stabilizers in HeLa cells, primary screen, imaging, high-content imaging; hit rate 0.83% among 200,000; HeLa tubulin immunostaining HCS, 24 h; share of cells brighter than vehicle mean+2SD; AID 2205, 2009; % tubulin-high responders, % at 10 µM;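 active = plate Z-score above 3 for both tubulin-high and condensed-nucleus cell shares, with cell loss under 80%, at 10 µM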;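 note: anti alpha tubulin signal scored within the nucleus-defined area of each cell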
bCat nuc transl = modulators of beta-catenin nuclear translocation, primary screen, imaging, HeLa cells, immunofluorescence, high-content; hit rate 0.3% among 190,000; nuclear translocation activity, % at 5 µM;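 active = nuclear translocation activity above 50% at 5 µM, with a well cell count of 50 or more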;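 note: per-cell ratio of nuclear to cytoplasmic median beta-catenin stain intensity; plate controls were DMSO negative control for no effect and GSK-3 inhibitor IX positive control for full effect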
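Technique: fluorescence imaging of beta-catenin antibody stain plus DAPI / Material: human HeLa cell line / Incubation: compound treatment 24 h, 37°C, 5% CO2 / Read-out basis: % activation of per-cell nuclear versus cytoplasmic median beta-catenin signal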
CHOP inhibitor = inhibitors of CHOP promoter induction, primary screen, cell-based, unfolded protein response, luciferase reporter. CHO-K1 CHOP-promoter luciferase, tunicamycin-induced, 15-18 h. inhibition, % at 10 µM. hit rate 3.8% among 220,000. AID 2732, 2010;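 active = compounds that reduced the stress-induced luciferase reporter signal by more than about 70% of percent inhibition, limit read from the data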;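 note: 0% = tunicamycin plus vehicle and 100% = wells without tunicamycin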
L major viab = Leishmania major promastigote growth inhibition, primary screen | Leishmania major promastigotes, resazurin fluorescence viability | inhibition, % at 10 µM | hit rate 9% among 200,000; in the data active = inhibition above about 50%;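 note: promastigotes grown with compound for 44 hours at 28 °C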
Active calls of the source: *; i = inactive; · = not tested or not shown; + = active, no number. Rows were chosen to be rich in hits. Some 12% of all compounds tested hit in one or more screens of this group.

SMILES | Autophagy HCS | Dynein transport | MT stabilizer | bCat nuc transl | CHOP inhibitor | L major viab
Cc1ccc(NC(=O)NCC2CCN(Cc3cccc(Cl)c3)CC2)c(Cl)c1 | i | -0.98 | 2 | -1 | 58 | 84*
CCN(CC)c1ccc(NC(=O)Cn2cc3c(n2)CCC(C)C3)c(C)c1 (stereo unspecified) | i | 1.6 | 4 | 2 | 79* | -6
CC(Cc1cccs1)NC(=S)Nc1ccc(F)cc1 (stereo unspecified) | i | -0.84 | 4 | · | 23 | 51*
CCn1ccnc1CN1CCC(CO)(CCOc2ccccc2)CC1 | i | -0.98 | 3 | 0 | 1 | 1
O=C(CSCc1ccccc1)N1CCN(c2cccc(C(F)(F)F)c2)CC1 | i | 0.28 | 1 | -16 | 85* | -10
COCCCNc1nc2nonc2nc1N(C)CC1CCCN1C (stereo unspecified) | i | 0.21 | 1 | -1 | -18 | -4
CN(CCNC(=O)c1ccc(N2CCCC2=O)cc1)CCc1ccccc1 | i | -0.32 | 6 | 1 | 12 | 9
O=C(c1cnn(C(=O)c2cccc(S(=O)(=O)N3CCOCC3)c2)c1)c1ccccc1O | i | -1.2 | 6 | -4 | 26 | -3
COCCN(CCOC)S(=O)(=O)c1ccc(C(=O)Nc2nc(-c3ccncc3)cs2)cc1 | i | -0.59 | 5 | -2 | 34 | 85*
Cn1c(N)c(C(=O)COC(=O)c2ccco2)c(=O)n(C)c1=O | i | -0.58 | 2 | -2 | 39 | -5
O=C(NCc1ccncc1)c1nc(-c2ccc(C(F)(F)F)cc2)no1 | i | -1 | 4 | 1 | 20 | 10
O=C(NCc1ccccn1)C1CCC(=O)N1C1CCCC1 (stereo unspecified) | i | -1.3 | 2 | · | · | -7
C=CCc1ccc(OCCOCCNCCOC)c(OC)c1 | i | 0.65 | 4 | -2 | 2 | 99*
COc1ccccc1N=C1SC(C(=O)Nc2cccc(Cl)c2Cl)C(N)=C1C(N)=O (stereo unspecified) | · | -0.44 | · | 62* | -12 | ·
COc1ccccc1NC(=O)CCn1c(=O)sc2ccccc21 | i | -0.67 | 4 | -1 | -7 | -2
CCN(CC)c1ccc(/C=N/Nc2nc3ccccc3[nH]2)c(O)c1 | i | -0.4 | 2 | 0 | 83* | 100*
Cc1ccc(NC(=O)CCN2C(=O)c3cccc4cccc(c34)C2=O)cc1 | i | 0.13 | 2 | 2 | -2 | -2
C=CCn1c(SCc2ccc(C#N)cc2)nnc1-c1ccccc1 | i | 0.6 | 5 | -1 | 14 | -2
Cc1cc(C)c(NC(=S)N(CCc2ccncc2)C(C)C)c(C)c1 | i | -0.015 | 4 | -1 | 14 | 32
O=C(Nc1nc(-c2ccc3c(c2)OCCO3)cs1)C1CCCC1 | i | -0.25 | 2 | 2 | 5 | 29
c1cncc(C(c2nnnn2C2CCCC2)N2CCCC2)c1 (stereo unspecified) | i | 0.69 | 6 | -7 | 16 | 7
NC(N)=Nc1nc(-c2ccccc2)c2ccccc2n1 | i | 0.11 | 1 | -2 | 11 | 98*
CCOC(=O)C(C(=O)OCC)C1CCS(=O)(=O)C1 (stereo unspecified) | + | -0.12 | 2 | -3 | 6 | 0
Cc1ccc(CNc2ccc3c(c2)OCO3)cc1 | + | 2.7 | 4 | 2 | -31 | 100*
CCOc1ccc(-n2nc3c(-n4ncc(C#N)c4N)nnc(C)c3c2C)cc1 | i | 0.75 | 3 | · | · | -1
SMILES | Autophagy HCS | Dynein transport | MT stabilizer | bCat nuc transl | CHOP inhibitor | L major viab
CC(=O)N1CCN(c2nc(-c3cccs3)nc3ccccc23)CC1 | i | 0.66 | 1 | -1 | 5 | 77*
CCc1ccccc1NC(=O)c1ccc([N+](=O)[O-])s1 | i | 0.93 | 3 | 0 | -5 | 100*
COC(=O)/C=c1/s/c(=C(\C#N)C(=O)NCc2ccco2)n(-c2ccc(C)cc2)c1=O | + | -0.79 | 2 | -2 | -35 | 1
COc1cc(OC)c(CN2CCC(CO)(CCOc3ccccc3)CC2)c(OC)c1 | i | 1.2 | 1 | -2 | -2 | 2
O=C(CSc1nc2ccccc2c(=O)n1Cc1ccco1)N1CCCCCC1 | i | 2.9 | 5 | 4 | 11 | 79*
CCCOC(=O)/C(=C\c1ccc([N+](=O)[O-])o1)NC(=O)c1ccccc1 | + | -0.97 | 3 | -3 | 36 | 96*
CC(C)(C)NC(=O)NC(=O)CSc1ncc(C(F)(F)F)cc1Cl | i | 0.33 | 1 | -2 | 74* | 2
CC1CN(c2ccc(Cl)cc2[N+](=O)[O-])CCN1S(C)(=O)=O (stereo unspecified) | i | 0.74 | 4 | 0 | 32 | 1
COC(=O)C1=C(O)/C(=C\c2ccc(O)c(OC)c2)N=C1C | i | -0.58 | 2 | -3 | 12 | 25
CCOc1ccc(CC2c3cc(OCC)c(OCC)cc3CCN2C(=O)c2cc(OC)c(OC)c(OC)c2)cc1OCC (stereo unspecified) | i | -0.73 | 2 | -3 | 22 | 55*
COc1ccccc1NC(=O)COC(=O)c1ccc2c(c1)nc(C)n2-c1ccccc1 | i | -1.1 | 2 | 0 | 23 | 57*
O=C(COC(=O)CNC(=O)c1ccc(-c2ccccc2)cc1)NCc1ccco1 | i | 0.081 | 4 | 0 | 1 | -7
CC(=O)Nc1ccc(S(=O)(=O)n2cnc3cc(C)c(C)cc32)cc1 | i | -0.74 | 3 | 1 | · | 67*
COc1ccc(CN(C(=O)CN2C(=O)C(C)Oc3ccccc32)C2CCCC2)c(OC)c1 (stereo unspecified) | i | 0.36 | 5 | -1 | 71* | 34
Cc1nn(-c2ccccc2)c(Cl)c1/C=N/NC(=O)CCNc1n[nH]c(=O)[nH]c1=O | · | 1.4 | · | 0 | 3 | ·
OC1(Cc2ccccc2)CCNCC1 | · | 0.42 | · | 0 | -20 | ·
CN(C)/C=C1\C(=O)ON=C1c1ccccc1 | i | -0.19 | 3 | -7 | 20 | 0
COc1ccccc1/C=C/C(=O)c1ccccc1 | · | 0.49 | · | 3 | 1 | ·
Cc1ccc(/C=N/NC(=O)c2cc(C3CC3)nc3ccccc23)o1 | i | 0.28 | 23* | 28 | -11 | 15
CCC(C)(C)NC(=O)c1ccc(S(=O)(=O)N(C)c2ccccc2OC)cc1 | i | 1.6 | 3 | -2 | -6 | 38
Cn1nnnc1SCC(=O)N(C1CCCCC1)C1CCS(=O)(=O)C1 (stereo unspecified) | i | 0.9 | 2 | -2 | 2 | -8

Source: PubChem BioAssay (several laboratories)
